IC50, Activity and Km data for three compounds are collected here from ChEMBL document CHEMBL1140845, “Synthesis of deoxygenated alpha(1-->5)-linked arabinofuranose disaccharides as substrates and inhibitors of arabinosyltransferases of Mycobacterium tuberculosis” (Bioorg Med Chem, 2009).

Test [1] can be described thus: Inhibition of arabinosyltransferase in Mycobacterium tuberculosis membrane assessed as blockade of [14C]Araf incorporation to {Ara-f(1>5)Araf-O_C8H17] acceptor molecule by TLC autoradiography. The essentials:
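Competition format of the membrane AraTs assay: MOPS pH 8.0, MgCl2, ATP, β-mercaptoethanol, DP-[14C]Araf donor, 37°C for 1 h. Native acceptor Araf(1→5)Araf-O-C8H17 is held at 0.4 mM. Competitors are added at 0.5, 0.75, 1.0, 2.0, 4.0 and 6.0 mM. Product formation is judged by TLC (CHCl3:MeOH:NH4OH:H2O) with autoradiography at −70 °C for 3 days. IC50 is derived from the extent of product formation.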

In the next test the test system is Mycobacterium avium. Description: Antimycobacterial activity against Mycobacterium avium NJ 211 at 12.8 to 128 ug/mL. The format is functional, organism-based.
For test [2], the system named is Mycobacterium tuberculosis. Description: Activity of arabinosyltransferase in Mycobacterium tuberculosis membrane assessed as [14C]Araf incorporation by TLC autoradiography.

Each structure is given as a SMILES string. Activity calls are given as the source filed them. No cut-off for these calls is given here.

With `CCCCCCCCO[C@H]1O[C@H](CO[C@H]2O[C@H](CO)[C@@H](O)[C@@H]2O)C[C@@H]1O`, the IC50 in test [1] amounted to 2150 µM. Moreover, in the test with Mycobacterium avium, the result was Active. For the same compound, the Km in test [2] was determined as 110 µM.

With `CCCCCCCCO[C@@H]1C[C@H](O)[C@@H](CO[C@H]2O[C@H](CO)[C@@H](O)[C@@H]2O)O1`, in test [1], the IC50 stood at 2450 µM. Further, the result in the test on Mycobacterium avium was Active. For the same compound, the Km in test [2] turned out to be 150 µM.

With `CCCCCCCCO[C@H]1O[C@H](CO[C@H]2O[C@H](CO)[C@@H](O)[C@@H]2O)[C@@H](O)[C@@H]1F`, the IC50 in test [1] was 3580 µM. Further, the result with Mycobacterium avium was Active. Besides, the Michaelis constant (Km) in test [2] amounted to 560 µM.

One may read the IC50 as the midpoint of a concentration-inhibition curve. A word on the Km: it is the concentration of substrate that gives half-maximal velocity.
